Screening data (PubChem BioAssay)
Hits are enriched below; roughly 2.5% of the tested compounds scored in any of these assays.
SENP8 block-1: inhibitors of human SENP8 protease | inhibition, % at 10 µM | purified SENP8, Z-RLRGG-aminoluciferin cleavage, luminescence | Q96LD8 | 330,000 compounds, 1.2% hits | AID 2540; in the data active = inhibition above about 50%
Target sequence (Q96LD8 whole entry, looked up): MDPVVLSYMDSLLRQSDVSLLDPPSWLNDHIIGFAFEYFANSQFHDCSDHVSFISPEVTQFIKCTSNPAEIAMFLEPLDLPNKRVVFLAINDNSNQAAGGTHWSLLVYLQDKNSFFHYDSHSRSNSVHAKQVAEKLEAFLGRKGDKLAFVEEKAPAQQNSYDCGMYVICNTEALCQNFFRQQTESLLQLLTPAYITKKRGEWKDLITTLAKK
SENP6 inh: inhibitors of human SENP6 protease; Q9GZR1; Recombinant SENP6 catalytic domain, aminoluciferin luminescence; inhibition, % at 10 µM; 330,000 compounds, 1.8% hits; AID 2599;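 active = inhibition above about 50% at the single tested dose, limit read from the data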;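 also: plate controls were DMSO wells with enzyme for no effect and DMSO wells lacking enzyme for full effect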
SENP8 block-2: inhibitors of human SENP8 protease | Q96LD8 | recombinant SENP8, Nedd8 substrate fluorescence | inhibition, % at 20 µM | 360,000 compounds, 0.64% hits | AID 602440; in the data active = inhibition mostly above about 40%, no sharp cut-off; inactive = mostly below about 27%
SENP1 inh: SENP1 (human) catalytic domain inhibition; Q9P0U3; recombinant SENP1 catalytic domain, CyPet-SUMO1-YPet FRET cleavage; inhibition, % at 10 µM; 360,000 compounds, 0.21% hits; AID 624204;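 active = inhibition at least 30% at 10 µM, raw YFP signal under a set limit, fluorescence ratio 0.5 to 1.5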;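 also: 0% = enzyme with DMSO and 100% = no enzyme wells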
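Material – human SENP1 catalytic domain · Input – SENP1 enzyme, 20 pM final · Compound dosing – single concentration of 10 µM compound, 0.5% DMSO final · Timing – enzyme reaction for 50 min at room temperature, dark · Measured by – FRET fluorescence in CFP and YFP emission channels · Control set – no-enzyme wells low, DMSO-plus-enzyme wells high control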
SENP7 inh: inhibitors of human SENP7 protease | 330,000 compounds, 1.5% hits | inhibition, % at 5 µM | Q9BQF6 | recombinant SENP7, Z-RLRGG-aminoluciferin luminescence, 40 min;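 active = inhibition above about 50% at the single test dose, limit read from the data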;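 also: plate controls were DMSO with enzyme for no effect and no enzyme buffer wells for full effect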
Target sequence (Q9BQF6 706-1050 limits assumed): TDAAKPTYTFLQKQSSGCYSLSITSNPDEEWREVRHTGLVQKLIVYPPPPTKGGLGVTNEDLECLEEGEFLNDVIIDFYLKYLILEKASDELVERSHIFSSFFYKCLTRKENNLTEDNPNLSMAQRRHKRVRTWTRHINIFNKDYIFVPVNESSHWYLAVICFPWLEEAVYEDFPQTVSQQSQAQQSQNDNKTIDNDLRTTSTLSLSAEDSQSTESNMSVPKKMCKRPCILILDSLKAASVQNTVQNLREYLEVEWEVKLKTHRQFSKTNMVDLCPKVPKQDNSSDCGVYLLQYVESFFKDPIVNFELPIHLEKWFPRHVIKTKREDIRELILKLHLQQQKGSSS
SENP1 inh conf: SENP1 (human) inhibition, single concentration confirmation; shares compounds with SENP1 inh; recombinant SENP1, CyPet-SUMO1-YPet FRET cleavage; inhibition, % at 10 µM; 520 compounds, 34% hits; AID 651678; in the data active = inhibition mostly above about 35%, no sharp cut-off; inactive = mostly below about 32%;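 also: 0% = enzyme with DMSO and 100% = no enzyme control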
SENP1 kinetic: confirmation of human SENP1 SUMO protease inhibitors, kinetic; shares compounds with SENP1 inh; recombinant SENP1, CyPet-SUMO1-YPet FRET kinetic cleavage; inhibition, % at 10 µM; 520 compounds, 26% hits; in the data active = inhibition mostly above about 32%, no sharp cut-off; inactive = mostly below about 29%;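 also: 0% = DMSO with enzyme and 100% = no enzyme substrate only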
* marks the source's active call; other numbers are inactive results; i = inactive; · = no result shown.

SMILES | SENP8 block-1 | SENP6 inh | SENP8 block-2 | SENP1 inh | SENP7 inh | SENP1 inh conf | SENP1 kinetic
CC(C)c1nnc(NC(=O)c2sc3ccccc3c2Cl)s1 | 32.9 | 29.6 | -44.1 | 1.7 | 1.9 | · | ·
O=C(O)c1cccc(NS(=O)(=O)c2ccc3c(c2)C(=O)c2ccccc2C3=O)c1 | 3.4 | 13.0 | 39.1 | 1.6 | 2.2 | · | ·
O=C1C(Cl)=C(Nc2ccccc2O)C(=O)N1CCc1ccccc1 | 4.0 | 10.3 | 32.8 | 41.2* | -0.6 | 17.5 | 15.1
CCOc1ccc(NC(=O)/C=C/c2ccccc2)c([N+](=O)[O-])c1 | -8.1 | -14.0 | 32.2 | 37.1* | 14.1 | 14.8 | 10.3
Cc1cccc(C)c1NC(=O)C1(C)CSCC(=O)N1CCc1c[nH]c2ccccc12 (centres undefined) | · | · | 12.9 | 1.2 | · | · | ·
CC(=O)Nc1ccc(-c2csc(Nc3cc(C)ccn3)n2)cc1 | -12.6 | 2.5 | 14.9 | 3.6 | -2.3 | · | ·
CN(C)/C=C/C(=O)c1ccc(Oc2ncccn2)cc1 | -9.4 | -6.7 | 1.3 | -4.2 | -5.6 | · | ·
Cc1nc(C)c(C(=O)OCC(=O)Nc2ccccc2SCC#N)s1 | 12.7 | -10.4 | 1.4 | 44.9* | -3.3 | 6.2 | 7.7
O=[N+]([O-])c1ccccc1NCCNS(=O)(=O)c1ccc(Cl)cc1 | 2.2 | -4.2 | 12.6 | 2.7 | -3.5 | · | ·
CN1CCN(C2=Nc3c(Cl)cc(Cl)c4cccc2c34)CC1 | 2.1 | -3.4 | 30.7 | 82.2* | 7.5 | 101.0* | 56.7*
COC(=O)C1=C(C)N(CC2CC2)C(=O)N[C@H]1c1ccccc1 | -3.6 | -22.2 | 19.5 | 2.6 | 16.1 | · | ·
COc1cccc(-c2nc(SC)nc3sc(C(=O)NC(C)(C)C)c(N)c23)c1 | -2.4 | -14.5 | 2.0 | 37.4* | 0.1 | 47.9* | 37.2*
Cc1cc(=O)[nH]c(-n2[nH]c(C)cc2=O)n1 | -0.8 | -1.7 | 24.9 | 1.7 | 2.0 | · | ·
COC(=O)c1sccc1N/N=C/c1ccc(OC)c(OC)c1OC | 2.3 | 20.8 | -404.8 | -1.5 | 3.2 | · | ·
CCC1CCC/C1=N\NC(=O)c1ccoc1C (centres undefined) | 2.0 | 5.1 | 2.0 | -1.6 | 2.7 | · | ·
Cn1c(=O)c2c(-c3ccccc3)n(-c3ccc(N)cc3)cc2n(C)c1=O | · | · | 60.4* | 45.2* | · | 24.1 | 9.3
COc1ccc(/C=N/Nc2nc(=O)[nH]nc2C)cc1[N+](=O)[O-] | -10.9 | 22.6 | 22.6 | 1.9 | 15.7 | · | ·
Cc1cc(C(=O)NCc2ccccc2F)c2ccccc2n1 | -9.9 | -1.0 | -12.0 | 42.9* | -3.6 | 50.9* | 40.6*
Cc1cc(C)nc(NNS(=O)(=O)c2ccc(Cl)cc2)n1 | 4.6 | -3.7 | 8.9 | 0.6 | 5.0 | · | ·
O=C(Nc1ccc(F)cc1)C(=O)C1C(=O)Nc2ccccc21 (centres undefined) | 0.9 | 24.4 | 25.4 | -1.3 | 13.2 | · | ·
CC(C)(C)OC(=O)N/N=C/c1ccc(N2CCOCC2)s1 | -2.6 | 3.0 | -183.5 | 43.5* | 9.6 | 64.4* | 43.4*
COc1cc(/C=C2\CCCc3c2nc2ccccc2c3C(=O)O)cc(Br)c1O | 0.3 | -7.2 | -331.5 | 56.0* | -0.4 | 97.0* | 66.9*
COc1ccc(/C=N/NC(=O)C(=O)N2CCCC2)cc1 | 5.0 | 9.1 | 7.8 | 0.5 | 4.1 | · | ·
COc1ccc(N2CCN(S(=O)(=O)c3cc4c(cc3C)N(C(C)=O)CCO4)CC2)cc1 | -1.0 | -16.6 | 19.3 | 1.4 | 7.5 | · | ·
COc1ccccc1NC1=C(NC(C)=O)C(=O)c2ccccc2C1=O | · | · | -0.1 | -1.8 | · | · | ·
SMILES | SENP8 block-1 | SENP6 inh | SENP8 block-2 | SENP1 inh | SENP7 inh | SENP1 inh conf | SENP1 kinetic
CC(C)CNC(=O)c1ccc(C2SCC(=O)N2Cc2ccccc2)cc1 (centres undefined) | -3.4 | -4.8 | -77.2 | 46.0* | -0.7 | 35.1* | 29.2
CC1=CC(=O)C=C/C1=C(/c1ccc(O)cc1C)c1ccccc1S(=O)(=O)O | -6.0 | -14.5 | 15.8 | 35.9* | -10.0 | 18.3 | 16.5
O=C(NCC1CCCO1)c1sc(=S)n2c1[nH]c(=O)c1ccc(C(=O)N3CCCCC3)cc12 (centres undefined) | 3.2 | -2.0 | 17.3 | 30.6* | -3.3 | 41.9* | 19.1
CCOC(=O)CSc1nc2cc(C)ccc2cc1C#N | 0.6 | 6.5 | 0.2 | 54.7* | -2.4 | 5.5 | 14.9
O=[N+]([O-])c1ccc(Oc2cccc3cccnc23)c([N+](=O)[O-])c1 | -8.2 | -10.3 | 23.8 | 76.2* | -1.7 | 24.7 | 15.7
N#C/C(=C\C=C\c1ccccc1[N+](=O)[O-])c1nc(-c2ccc3c(c2)OCO3)cs1 | 3.5 | 2.6 | 26.1 | 53.5* | -1.0 | 4.2 | 13.1
CN(C)C(CNS(=O)(=O)c1ccc2ccccc2c1)c1ccccc1 (centres undefined) | 0.7 | -2.5 | 9.1 | -1.2 | -3.2 | · | ·
COc1ccc(-c2ccccc2C2=CC(=O)CC(C)(C)C2=O)cc1 | · | · | 34.4 | 32.8* | · | -2.2 | 1.0
CC(C)c1cc(NCCOCCO)n2c(nc3ccccc32)c1C#N | -10.9 | -30.5 | -285.0 | -107.9 | -11.6 | · | ·
Oc1ccc(Cl)cc1C1=Nc2ccccc2N=C(c2ccco2)C1 | -2.5 | -34.0 | -312.1 | 67.4* | 3.6 | 63.8* | 52.2*
CCOC(=O)C(C)Sc1nnc(Cc2cc(=O)[nH]c(=O)[nH]2)n1-c1ccc(Cl)cc1 (centres undefined) | 6.1 | -13.3 | 7.6 | 64.2* | -4.9 | 12.8 | 8.5
COc1ccc(-c2ccc3c(c2)S(=O)(=O)c2cccc(C(=O)NCCOc4ccccc4)c2C3=O)cc1OC | 1.4 | -7.7 | -9.8 | 59.1* | -0.6 | 68.2* | 49.4*
CC(=NNc1ccc([N+](=O)[O-])cn1)c1ccc(N)cc1 | · | · | 58.1* | 41.3* | · | 21.9 | 13.1
COc1cc(Cn2c3ccc(NC(=O)CCc4ccc(O)cc4)cc3c(=O)n2C)ccc1F | · | · | i | 11.1 | · | · | ·
O=CNc1ccc2c(c1)Cc1cc([N+](=O)[O-])ccc1-2 | · | · | -4.3 | 48.3* | · | 26.8 | 19.9
CC(C)c1ccc(C(=O)N2CCOCC2c2cc(C(=O)Nc3ccccc3)no2)cc1 (centres undefined) | · | · | 9.8 | -0.3 | · | · | ·
Nc1ccc(N=Nc2ccccc2)c2ccccc12 | -7.5 | -3.5 | 24.2 | 1.1 | 11.3 | · | ·
